Only some compounds are listed: those with a hit (about 1.8% of all), similar ones and a draw of the others.
LEDGF integ inh – blocks HIV-1 LEDGF/p75-dependent DNA integration; TR-FRET IN-LEDGF/p75 DNA integration, Eu/Cy5; inhibition, % at 3.7 µM; 370,000 compounds, 0.64% hits; AID 743269;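 active = inhibition above the screen-wide mean plus 3 SD, cut at about 13% in these data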;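 also: signal is the Cy5 over europium emission ratio at 671 and 618 nm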
TDP2 inh – blocks human TDP2 phosphodiesterase activity; O95551; 370,000 compounds, 0.34% hits; inhibition, % at 12.8 µM; recombinant TDP2, T5PNP hydrolysis, p-nitrophenol absorbance 415 nm;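 active = inhibition above the mean of all tested compounds plus 3 SD, set per campaign, cut at about 25% in these data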
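System – recombinant human TDP2 · Quantity – TDP2 enzyme at 120 nM final · Doses – single concentration, 12.8 µM nominal, with 1% DMSO · Incubation – 2 h at 37 °C · Measured by – epi absorbance of p-nitrophenol freed from T5PNP by hydrolysis · Read-out – % inhibition relative to enzyme-containing and enzyme-free wells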
UHRF1 MBD2 ctr – UHRF1 methyl-DNA binding inhibition. UHRF1 binding to methylated oligo, TR-FRET. 370,000 compounds, 0.75% hits. inhibition, % at 4.4 µM; in the data active = inhibition above about 21%;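 also: UHRF1 SRA domain binding a hemimethylated CpG hairpin DNA probe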
HCV core dimer – blocks dimerization of HCV core protein; TR-FRET GST/Flag-core106 dimerization, 1536-well; inhibition, % at 5 µM; 300,000 compounds, 0.33% hits; AID 1899;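 active = inhibition above the mean of all tested compounds plus 3 SD, set per screening campaign, cut at about 45% in these data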
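System – GST-tagged and Flag-tagged HCV core protein residues 1-106 · Repeats – one well for each compound · Technique – TR-FRET 671 and 617 nm emission · Doses – one concentration, 5 µM, in 0.5% DMSO · Times – 4 h, 22.5 °C incubation · Also added – Eu donor and XL665 acceptor anti-tag antibodies · Measure – percent inhibition of core106 dimerization signal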
MBD2 DNA inh – inhibitors of human MBD2 binding to methylated oligonucleotide. Q9UBB5. TR-FRET. inhibition, % at 4.4 µM. 370,000 compounds, 0.31% hits. AID 686964; in the data active = inhibition above about 13%
Target sequence (Q9UBB5 whole entry, looked up): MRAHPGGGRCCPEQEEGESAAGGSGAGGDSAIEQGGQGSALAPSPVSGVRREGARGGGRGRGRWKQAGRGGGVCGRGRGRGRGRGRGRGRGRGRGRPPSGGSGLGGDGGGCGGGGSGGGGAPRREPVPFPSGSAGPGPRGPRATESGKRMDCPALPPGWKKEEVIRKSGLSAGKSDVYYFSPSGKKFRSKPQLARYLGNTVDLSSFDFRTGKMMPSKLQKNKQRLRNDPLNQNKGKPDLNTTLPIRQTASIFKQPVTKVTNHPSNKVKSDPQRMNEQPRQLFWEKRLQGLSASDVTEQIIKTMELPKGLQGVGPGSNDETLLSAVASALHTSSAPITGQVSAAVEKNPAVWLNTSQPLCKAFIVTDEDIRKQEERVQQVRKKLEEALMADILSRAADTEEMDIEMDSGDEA
Hits are given with their value.

For O=C(COc1ccc(F)cc1)Nc1nnc(S(=O)(=O)N2CCCC2)s1 the results were LEDGF integ inh inactive, TDP2 inh inactive, UHRF1 MBD2 ctr 37, HCV core dimer inactive and MBD2 DNA inh inactive.
For C=CCNC(=O)c1ccc(-n2cccc2)cc1 the results were LEDGF integ inh inactive, TDP2 inh inactive, UHRF1 MBD2 ctr 23.8, HCV core dimer inactive and MBD2 DNA inh inactive.
Screening CCOC(=O)COc1ccc2c(=O)c(-c3ccccc3OC)coc2c1 returned LEDGF integ inh inactive, TDP2 inh inactive, UHRF1 MBD2 ctr inactive, HCV core dimer 61 and MBD2 DNA inh inactive.
For O=C(NCCc1c[nH]c2ccccc12)OCc1cn(-c2cccc(C(F)(F)F)c2)nn1 the results were LEDGF integ inh inactive, TDP2 inh inactive, UHRF1 MBD2 ctr inactive and MBD2 DNA inh inactive.
COc1cc(OC)cc(-c2nnc(NC(=O)CCS(=O)(=O)c3ccc(C)cc3)o2)c1 was read as LEDGF integ inh inactive, TDP2 inh inactive, UHRF1 MBD2 ctr inactive, HCV core dimer inactive and MBD2 DNA inh inactive.
`Cc1ccc(-c2csc(NC(=O)c3ccno3)n2)cc1` gave LEDGF integ inh inactive, TDP2 inh inactive, UHRF1 MBD2 ctr inactive, HCV core dimer 61.9 and MBD2 DNA inh inactive.
O=C(COC(=O)CCc1c[nH]c2ccccc12)NCc1ccc2c(c1)OCO2 was read as LEDGF integ inh inactive, TDP2 inh inactive, UHRF1 MBD2 ctr 64, HCV core dimer inactive and MBD2 DNA inh inactive.
Screening Cc1noc(/C=C/c2ccco2)c1S(=O)(=O)N1CCC(C(=O)N2CCc3ccccc3C2)CC1 returned HCV core dimer 48.
`CCC1=NN2C(=N)/C(=C\c3cccn3-c3ccc(C)cc3C)C(=O)N=C2S1` gave LEDGF integ inh inactive, TDP2 inh inactive, UHRF1 MBD2 ctr 30, HCV core dimer inactive and MBD2 DNA inh inactive.
`O=C(OC1CC2CC1[C@H]1CCCCN1C2=O)N1CCN(c2ccccc2)CC1` (some centres not stated) gave LEDGF integ inh inactive, TDP2 inh inactive, UHRF1 MBD2 ctr inactive and MBD2 DNA inh inactive.
For Cc1cccc(-n2c(-c3ccncc3)n[nH]c2=S)c1C the results were LEDGF integ inh inactive, TDP2 inh inactive, UHRF1 MBD2 ctr inactive, HCV core dimer 49.1 and MBD2 DNA inh inactive.
For COc1ccc2c(c1)CN1C(=O)N(C3CCCC3)S(=O)(=O)CC21 (configuration not stated) the results were LEDGF integ inh inactive, TDP2 inh inactive, UHRF1 MBD2 ctr inactive and MBD2 DNA inh inactive.
COc1ccc(OC)c(CN2C(=O)COc3ccccc3C2c2nnnn2C2CCCC2)c1 (configuration not stated) was read as LEDGF integ inh inactive, TDP2 inh inactive, UHRF1 MBD2 ctr inactive and MBD2 DNA inh inactive.
For CN(C(=O)/C=C/c1ccc2c(c1)OCO2)c1ccccc1 the results were LEDGF integ inh inactive, TDP2 inh inactive, UHRF1 MBD2 ctr inactive, HCV core dimer inactive and MBD2 DNA inh inactive.
Screening O=C(N[C@H](C(=O)N1CCC[C@H]1C(=O)NC1CCCC1)C1CCCCC1)c1ccc(Cl)c(Cl)c1 returned LEDGF integ inh inactive, TDP2 inh inactive, UHRF1 MBD2 ctr inactive and MBD2 DNA inh inactive.
`COc1ccc(C(=O)Nc2cccc(/C=C(\CCC(=O)O)c3nc4ccccc4s3)c2)cc1` gave LEDGF integ inh inactive, TDP2 inh inactive, UHRF1 MBD2 ctr inactive, HCV core dimer 64.1 and MBD2 DNA inh inactive.
For O=C(COC(=O)CCOc1ccccc1)NCc1ccco1 the results were LEDGF integ inh inactive, TDP2 inh inactive, UHRF1 MBD2 ctr inactive, HCV core dimer 62 and MBD2 DNA inh inactive.
Screening Cc1ccc(NCc2nnc(SCC(=O)c3ccccc3)n2Cc2ccco2)c(C)c1 returned LEDGF integ inh inactive, TDP2 inh inactive, UHRF1 MBD2 ctr inactive, HCV core dimer 64 and MBD2 DNA inh inactive.
`O=C1OC(c2ccccc2)=N/C1=C\C=C\c1ccccc1[N+](=O)[O-]` gave LEDGF integ inh inactive, TDP2 inh inactive, UHRF1 MBD2 ctr inactive, HCV core dimer inactive and MBD2 DNA inh inactive.
O=C(c1cc(=O)c2ccccc2o1)N(Cc1ccccc1)C1CCS(=O)(=O)C1 (configuration not stated) was read as LEDGF integ inh inactive, TDP2 inh inactive, UHRF1 MBD2 ctr inactive, HCV core dimer inactive and MBD2 DNA inh inactive.
For O=C(Cn1cnc2sc3c(c2c1=O)CCCC3)NCC(=O)Nc1c(F)cccc1F the results were LEDGF integ inh inactive, TDP2 inh inactive, UHRF1 MBD2 ctr 22, HCV core dimer inactive and MBD2 DNA inh inactive.
For CCCc1cc(=O)[nH]c(SCC(=O)NC2(C#N)CCCCC2)n1 the results were LEDGF integ inh inactive, TDP2 inh inactive, UHRF1 MBD2 ctr 27 and MBD2 DNA inh inactive.
CCOc1ccccc1NC(=O)COC(=O)COc1c(Cl)cc(Cl)c2ccc(C)nc12 was read as LEDGF integ inh inactive, TDP2 inh inactive, UHRF1 MBD2 ctr 37, HCV core dimer inactive and MBD2 DNA inh inactive.
For Nc1ccc(C(=O)C(=O)c2ccccc2)cc1 the results were LEDGF integ inh inactive, TDP2 inh inactive, UHRF1 MBD2 ctr inactive, HCV core dimer inactive and MBD2 DNA inh inactive.
Screening COC(=O)c1ccc(Oc2ccc(S(=O)(=O)N3CCCCC3)cc2N)cc1 returned LEDGF integ inh inactive, TDP2 inh inactive, UHRF1 MBD2 ctr inactive, HCV core dimer inactive and MBD2 DNA inh inactive.
For CN(CC(=O)Nc1cccc(F)c1)C(=O)c1cn(-c2ccccc2)nc1-c1ccccc1 the results were LEDGF integ inh inactive, TDP2 inh inactive, UHRF1 MBD2 ctr 24, HCV core dimer inactive and MBD2 DNA inh inactive.
CSc1ccccc1C(=O)NCc1ccccc1C was read as LEDGF integ inh inactive, TDP2 inh inactive, UHRF1 MBD2 ctr 22.4, HCV core dimer inactive and MBD2 DNA inh inactive.
For Cc1ccc(-c2nc(NCCCO)c3ccccc3n2)cc1 the results were LEDGF integ inh inactive, TDP2 inh inactive, UHRF1 MBD2 ctr inactive, HCV core dimer inactive and MBD2 DNA inh inactive.
`COc1ccc(-c2cc(C(=O)N(C3CCCCC3)C3CCCCC3)no2)cc1` gave LEDGF integ inh inactive, TDP2 inh inactive, UHRF1 MBD2 ctr inactive and MBD2 DNA inh inactive.
For O=C(COC(=O)/C=C/C(=O)N1CCN(c2ccccc2)CC1)NCc1ccc(F)cc1 the results were LEDGF integ inh inactive, TDP2 inh inactive, UHRF1 MBD2 ctr 63.6, HCV core dimer inactive and MBD2 DNA inh inactive.
For COc1cccc(CC2(CO)CCCN(Cc3ccccc3Cl)C2)c1 (configuration not stated) the results were LEDGF integ inh inactive, TDP2 inh inactive, UHRF1 MBD2 ctr inactive, HCV core dimer inactive and MBD2 DNA inh inactive.
O=C(NC1CCCCN(Cc2cccc(Cl)c2)C1=O)c1ccc2ccccc2c1 (configuration not stated) was read as LEDGF integ inh inactive, TDP2 inh inactive, UHRF1 MBD2 ctr inactive and MBD2 DNA inh inactive.
Screening C#CCN1CC(N(C)CCOC(=O)c2occ3ccccc23)CS1(=O)=O (configuration not stated) returned LEDGF integ inh inactive, TDP2 inh inactive, UHRF1 MBD2 ctr inactive and MBD2 DNA inh inactive.
